Reference: ChEMBL document CHEMBL1147738, “Potent and selective mitogen-activated protein kinase kinase (MEK) 1,2 inhibitors. 1. 4-(4-bromo-2-fluorophenylamino)-1- methylpyridin-2(1H)-ones” (J Med Chem, 2006)
Converted amounts (≈) assume the structure as drawn.

How the values were obtained:
Malme-3M [1] = experiment: Inhibition of cellular viability of Malme-3M cells; format: functional, Homo sapiens
Malme-3M [2] = experiment: Inhibition of basal ERK phosphorylation in Malme-3M cells; format: functional, Homo sapiens
HT-29 [3] = experiment: Inhibition of ERK phosphorylation in HT29 tumor bearing NCr-nu/nu mice after 4 hrs at 10 mg/kg, po; format: functional; details: Mus musculus, HT-29, 4 h
[4] = Aqueous solubility at pH 6.5; format: physicochemical
How it was run: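 Thermodynamic shake-flask method: crystalline solid (0.5 mg, crystallinity confirmed by polarizing microscopy) in 0.5 mL 10 mM potassium phosphate, pH 6.5, swirled 24 h at room temperature. Filtered aliquots were quantified by HPLC-PDA against a calibration curve.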

HT-29 [5] = experiment: Inhibition of ERK phosphorylation in HT29 tumor bearing Ncr-nu/nu mice after 12 hrs at 10 mg/kg, po; format: functional; details: Mus musculus, HT-29, 12 h
Rattus norvegicus [6] = experiment: AUC in rat at 10 mg/kg, po; format: ADME, organism-based, Sprague-Dawley, Plasma; set-up: dose 10 mg/kg, route oral; details: in vivo
How it was run: (§1)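 Male Sprague Dawley rats (6-10 weeks) were given 10 mg/kg by oral gavage (2 mg/mL in 1% CMC/0.5% Tween 80, 5 mL/kg). Tail-vein EDTA blood was drawn at 15 and 30 min and 1, 2, 4, 8, 12, 24, 48, 72 h. Plasma was quantified by LC/MS/MS after methanol precipitation. Parameters came from non-compartmental analysis.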

Rattus norvegicus [7] = experiment: AUC in rat at 1 mg/kg, iv; format: ADME, organism-based, Sprague-Dawley, Plasma; set-up: dose 1 mg/kg, route intravenous; details: in vivo
How it was run: (§2)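 Male Sprague Dawley rats (6-10 weeks), fed ad lib, dosed IV at 1 mg/kg (1 mg/mL in 10% DMSO/90% normal saline, 1 mL/kg). Tail-vein EDTA blood sampled 1, 5, 15, 30 min and 1, 2, 4, 8, 12, 24 h. Plasma analysed by LC/MS/MS after methanol protein precipitation, range 9 ng/mL to 20 µg/mL. Parameters derived by non-compartmental analysis.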

[8] = Clearance in rat; format: ADME, organism-based; details: Sprague-Dawley, in vivo
How it was run: (§3)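 Male Sprague Dawley rats (6-10 weeks) received IV 1 mg/kg (10% DMSO/90% saline) and PO 10 mg/kg (1% CMC/0.5% Tween 80). Serial tail-vein plasma was taken up to 24 h (IV) or 72 h (PO) and analysed by LC/MS/MS (9 ng/mL to 20 µg/mL). Parameters were calculated non-compartmentally.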

[9] = Half life in rat at 10 mg/kg, po; format: ADME, organism-based; set-up: dose 10 mg/kg, route oral; details: Sprague-Dawley, in vivo; how it was run: as §1
[10] = Oral bioavailability in rat; format: ADME, organism-based; details: Sprague-Dawley, in vivo; how it was run: as §3
[11] = Clearance in presence of human hepatocytes; format: ADME, cell-based, Liver, Hepatocyte
How it was run: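 Human hepatocytes (fresh or cryopreserved) diluted to 2 x 10⁶ viable cells/mL in supplemented Krebs-Henseleit buffer pH 7.3, mixed 1:1 with 2 µM compound working solution. Incubated at 37 °C, 5% CO₂, duplicates, one plate per timepoint. Quenched with labetalol internal standard and centrifuged; compound remaining measured by LC-MS/MS (ESI+, MRM).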

[12] = Volume of distribution in rat; format: ADME, organism-based; details: Sprague-Dawley, in vivo, read-out: Vdss; how it was run: as §3
[13] = Half life in rat at 1 mg/kg, iv; format: ADME, organism-based; set-up: dose 1 mg/kg, route intravenous; details: Sprague-Dawley, in vivo; how it was run: as §2
[14] = molecular target: T1, Serine/threonine-protein kinase Chk1 (Homo sapiens) (UniProt O14757); experiment: Inhibition of CHK1 at 10 uM
T1 sequence (whole entry): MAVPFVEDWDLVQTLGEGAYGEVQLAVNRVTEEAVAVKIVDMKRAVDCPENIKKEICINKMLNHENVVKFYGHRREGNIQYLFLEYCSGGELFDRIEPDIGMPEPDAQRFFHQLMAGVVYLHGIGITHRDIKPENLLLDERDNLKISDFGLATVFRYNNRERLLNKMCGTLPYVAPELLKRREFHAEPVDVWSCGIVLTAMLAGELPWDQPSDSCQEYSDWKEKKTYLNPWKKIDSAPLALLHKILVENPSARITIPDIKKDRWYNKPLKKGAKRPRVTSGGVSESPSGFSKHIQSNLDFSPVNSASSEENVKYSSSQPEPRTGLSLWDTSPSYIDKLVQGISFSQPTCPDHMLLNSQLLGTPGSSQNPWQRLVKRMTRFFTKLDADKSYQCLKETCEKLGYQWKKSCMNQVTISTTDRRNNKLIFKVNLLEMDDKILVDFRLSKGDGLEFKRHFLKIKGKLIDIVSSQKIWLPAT
How it was run: (§4)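 Kinase panel run at Upstate (Dundee). Each compound was tested at 10 µM against each enzyme and reported as % inhibition.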

[15] = molecular target: Rho-associated protein kinase 2 (Homo sapiens) (UniProt O75116); experiment: Inhibition of ROCK 2 at 10 uM; how it was run: as §4
Rho-associated protein kinase 2 (Homo sapiens), sequence (O75116 whole entry, looked up): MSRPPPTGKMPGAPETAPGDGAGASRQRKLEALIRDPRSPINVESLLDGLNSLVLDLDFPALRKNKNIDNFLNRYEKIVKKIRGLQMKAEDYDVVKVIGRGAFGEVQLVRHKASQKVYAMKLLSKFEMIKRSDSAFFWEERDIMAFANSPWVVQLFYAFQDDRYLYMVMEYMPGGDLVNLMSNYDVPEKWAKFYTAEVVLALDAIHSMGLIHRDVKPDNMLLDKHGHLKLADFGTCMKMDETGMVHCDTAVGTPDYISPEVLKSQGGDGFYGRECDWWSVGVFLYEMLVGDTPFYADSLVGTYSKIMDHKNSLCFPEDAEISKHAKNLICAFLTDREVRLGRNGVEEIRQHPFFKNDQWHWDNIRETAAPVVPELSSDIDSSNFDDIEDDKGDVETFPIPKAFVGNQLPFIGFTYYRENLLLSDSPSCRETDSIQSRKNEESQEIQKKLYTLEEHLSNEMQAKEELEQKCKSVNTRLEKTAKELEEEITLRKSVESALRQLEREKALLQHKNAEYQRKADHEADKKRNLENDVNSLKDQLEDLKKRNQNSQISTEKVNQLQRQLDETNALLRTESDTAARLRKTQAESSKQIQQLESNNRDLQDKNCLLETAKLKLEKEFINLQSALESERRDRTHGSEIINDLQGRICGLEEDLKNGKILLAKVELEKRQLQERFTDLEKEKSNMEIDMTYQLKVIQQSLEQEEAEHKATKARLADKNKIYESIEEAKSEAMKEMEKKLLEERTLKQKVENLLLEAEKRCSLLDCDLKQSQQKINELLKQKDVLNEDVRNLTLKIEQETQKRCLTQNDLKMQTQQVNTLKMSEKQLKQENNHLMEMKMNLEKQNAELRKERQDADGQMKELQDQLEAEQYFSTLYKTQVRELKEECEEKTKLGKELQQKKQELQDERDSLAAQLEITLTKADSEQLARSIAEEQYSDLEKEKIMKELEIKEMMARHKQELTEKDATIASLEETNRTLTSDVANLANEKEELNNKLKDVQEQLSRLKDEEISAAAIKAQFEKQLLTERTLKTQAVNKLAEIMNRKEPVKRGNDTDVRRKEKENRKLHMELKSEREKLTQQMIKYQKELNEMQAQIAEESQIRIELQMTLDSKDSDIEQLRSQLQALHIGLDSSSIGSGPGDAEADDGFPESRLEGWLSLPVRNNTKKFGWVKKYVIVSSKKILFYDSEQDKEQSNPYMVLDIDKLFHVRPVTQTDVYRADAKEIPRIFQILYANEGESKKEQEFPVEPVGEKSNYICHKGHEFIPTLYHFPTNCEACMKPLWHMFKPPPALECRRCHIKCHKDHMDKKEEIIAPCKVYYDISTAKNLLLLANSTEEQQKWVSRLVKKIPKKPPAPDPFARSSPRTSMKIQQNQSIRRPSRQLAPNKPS

[16] = molecular target: Tyrosine-protein kinase Lck (Homo sapiens) (UniProt P06239); experiment: Inhibition of LCK at 10 uM; how it was run: as §4
Tyrosine-protein kinase Lck (Homo sapiens), sequence (P06239 2-509 limits assumed): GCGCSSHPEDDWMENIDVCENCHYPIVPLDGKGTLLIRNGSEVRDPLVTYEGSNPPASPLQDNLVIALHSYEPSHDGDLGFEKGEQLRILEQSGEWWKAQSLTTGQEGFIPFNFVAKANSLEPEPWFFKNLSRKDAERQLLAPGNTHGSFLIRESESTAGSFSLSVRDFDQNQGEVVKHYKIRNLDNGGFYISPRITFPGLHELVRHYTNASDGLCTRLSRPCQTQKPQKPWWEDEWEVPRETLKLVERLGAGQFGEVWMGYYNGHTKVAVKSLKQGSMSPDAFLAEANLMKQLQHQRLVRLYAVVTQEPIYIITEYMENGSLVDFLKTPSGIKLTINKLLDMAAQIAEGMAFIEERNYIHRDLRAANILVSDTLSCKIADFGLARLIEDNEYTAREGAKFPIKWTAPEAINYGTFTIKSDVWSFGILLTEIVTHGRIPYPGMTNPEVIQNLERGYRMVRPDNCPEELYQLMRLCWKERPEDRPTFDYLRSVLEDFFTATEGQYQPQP

[17] = molecular target: cAMP-dependent protein kinase (PKA) (Homo sapiens) (UniProt P22694+P17612+P22612); experiment: Inhibition of PKA at 10 uM; format: protein assay; how it was run: as §4
[18] = molecular target: Mitogen-activated protein kinase 11 (Homo sapiens) (UniProt Q15759); experiment: Inhibition of SAPK2b/p38--beta-2 at 10 uM; how it was run: as §4
[19] = molecular target: T2, MAP kinase-activated protein kinase 5 (Homo sapiens) (UniProt Q8IW41); experiment: Inhibition of PRAK at 10 uM; how it was run: as §4
T2 sequence (whole entry): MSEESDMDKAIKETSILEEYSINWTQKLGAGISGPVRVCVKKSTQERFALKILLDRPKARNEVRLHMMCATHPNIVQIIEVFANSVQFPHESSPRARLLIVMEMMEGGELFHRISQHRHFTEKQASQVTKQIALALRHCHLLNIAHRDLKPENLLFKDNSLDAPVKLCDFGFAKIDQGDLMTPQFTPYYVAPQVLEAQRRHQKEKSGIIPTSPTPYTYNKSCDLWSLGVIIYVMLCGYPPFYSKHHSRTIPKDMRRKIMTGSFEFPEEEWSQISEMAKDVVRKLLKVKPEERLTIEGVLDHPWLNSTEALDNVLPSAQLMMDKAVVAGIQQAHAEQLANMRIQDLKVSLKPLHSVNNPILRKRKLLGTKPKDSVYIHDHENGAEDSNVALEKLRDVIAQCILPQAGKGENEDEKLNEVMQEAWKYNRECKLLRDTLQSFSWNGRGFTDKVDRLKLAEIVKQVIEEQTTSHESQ

[20] = molecular target: Casein kinase II (Homo sapiens) (UniProt P67870+P68400+P19784); experiment: Inhibition of CK2 at 10 uM; format: protein-complex assay; how it was run: as §4
[21] = molecular target: Ribosomal protein S6 kinase (P70S6K) (Homo sapiens) (UniProt Q9UBS0+P23443); experiment: Inhibition of p70 S6K at 10 uM; format: protein-complex assay; how it was run: as §4
[22] = molecular target: Glycogen synthase kinase-3 beta (Homo sapiens) (UniProt P49841); experiment: Inhibition of GSK3b at 10 uM; how it was run: as §4
[23] = molecular target: MAP kinase-activated protein kinase 2 (Homo sapiens) (UniProt P49137); experiment: Inhibition of MAPKAP-K2 at 10 uM; how it was run: as §4
MAP kinase-activated protein kinase 2 (Homo sapiens), sequence (P49137 whole entry, looked up): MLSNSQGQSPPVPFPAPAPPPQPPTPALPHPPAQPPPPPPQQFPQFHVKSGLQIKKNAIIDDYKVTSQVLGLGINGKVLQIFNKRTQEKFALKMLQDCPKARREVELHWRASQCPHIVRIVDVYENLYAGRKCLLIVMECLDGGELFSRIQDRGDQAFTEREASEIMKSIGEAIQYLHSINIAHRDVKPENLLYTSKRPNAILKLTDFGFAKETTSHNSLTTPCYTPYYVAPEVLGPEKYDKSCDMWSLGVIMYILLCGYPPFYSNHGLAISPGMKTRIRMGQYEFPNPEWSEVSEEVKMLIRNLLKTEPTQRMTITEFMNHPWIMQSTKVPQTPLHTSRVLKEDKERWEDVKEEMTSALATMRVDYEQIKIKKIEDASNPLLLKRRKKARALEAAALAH

[24] = molecular target: AMP-activated protein kinase, AMPK (Homo sapiens) (UniProt P54646+O43741+P54619+Q9UGJ0+Q9Y478+Q13131+Q9UGI9); experiment: Inhibition of AMPK at 10 uM; format: protein-complex assay; how it was run: as §4
[25] = molecular target: Protein kinase C alpha type (Homo sapiens) (UniProt P17252); experiment: Inhibition of PKCa at 10 uM; how it was run: as §4
[26] = molecular target: Cyclin-dependent kinase 2/cyclin A (Homo sapiens) (UniProt P24941+P20248+P78396); experiment: Inhibition of CDK2/cyclin A at 10 uM; format: protein-complex assay; how it was run: as §4
[27] = molecular target: Ribosomal protein S6 kinase alpha-5 (Homo sapiens) (UniProt O75582); experiment: Inhibition of MSK1 at 10 uM; how it was run: as §4
Ribosomal protein S6 kinase alpha-5 (Homo sapiens), sequence (O75582 whole entry, looked up): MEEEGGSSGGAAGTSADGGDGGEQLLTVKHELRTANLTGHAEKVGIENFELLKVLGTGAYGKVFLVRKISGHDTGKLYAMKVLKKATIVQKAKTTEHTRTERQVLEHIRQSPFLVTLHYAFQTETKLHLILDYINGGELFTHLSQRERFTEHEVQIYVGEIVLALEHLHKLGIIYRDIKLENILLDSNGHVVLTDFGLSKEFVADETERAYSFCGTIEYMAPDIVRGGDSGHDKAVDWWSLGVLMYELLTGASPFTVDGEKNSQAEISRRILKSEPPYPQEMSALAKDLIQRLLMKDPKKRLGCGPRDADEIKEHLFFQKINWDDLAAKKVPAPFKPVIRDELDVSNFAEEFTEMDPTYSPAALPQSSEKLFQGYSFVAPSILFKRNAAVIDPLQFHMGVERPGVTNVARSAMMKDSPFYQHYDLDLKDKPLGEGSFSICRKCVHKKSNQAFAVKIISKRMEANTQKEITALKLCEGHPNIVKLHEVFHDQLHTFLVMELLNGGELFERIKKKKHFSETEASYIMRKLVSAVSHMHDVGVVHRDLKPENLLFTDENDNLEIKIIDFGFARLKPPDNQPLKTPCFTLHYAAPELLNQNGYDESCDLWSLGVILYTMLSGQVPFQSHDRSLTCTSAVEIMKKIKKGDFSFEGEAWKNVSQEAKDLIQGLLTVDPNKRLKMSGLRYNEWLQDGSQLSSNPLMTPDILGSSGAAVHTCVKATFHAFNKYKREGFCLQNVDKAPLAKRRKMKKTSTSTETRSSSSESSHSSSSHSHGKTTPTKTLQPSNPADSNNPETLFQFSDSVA

[28] = molecular target: Mitogen-activated protein kinase 8 (Homo sapiens) (UniProt P45983); experiment: Inhibition of JNK/SAPK1c at 10 uM; how it was run: as §4
[29] = molecular target: T3, Lymphokine-activated killer T-cell-originated protein kinase (Homo sapiens) (UniProt Q96KB5); experiment: Inhibition of PBK at 10 uM; how it was run: as §4
T3 sequence (whole entry): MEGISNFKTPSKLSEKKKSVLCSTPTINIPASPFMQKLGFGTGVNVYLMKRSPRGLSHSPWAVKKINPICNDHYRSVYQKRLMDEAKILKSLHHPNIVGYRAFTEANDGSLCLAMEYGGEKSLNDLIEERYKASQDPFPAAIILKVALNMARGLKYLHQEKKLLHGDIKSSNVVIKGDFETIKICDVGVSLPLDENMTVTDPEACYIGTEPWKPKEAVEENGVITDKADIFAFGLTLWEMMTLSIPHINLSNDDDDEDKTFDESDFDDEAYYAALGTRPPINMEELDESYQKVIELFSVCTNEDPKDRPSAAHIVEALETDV

[30] = molecular target: Dual specificity tyrosine-phosphorylation-regulated kinase 1A (Homo sapiens) (UniProt Q13627); experiment: Inhibition of DYRK1a at 10 uM; how it was run: as §4
[31] = molecular target: Ribosomal protein S6 kinase alpha-1 (Homo sapiens) (UniProt Q15418); experiment: Inhibition of MAPKAP-K1a at 10 uM; how it was run: as §4
Ribosomal protein S6 kinase alpha-1 (Homo sapiens), sequence (Q15418 whole entry): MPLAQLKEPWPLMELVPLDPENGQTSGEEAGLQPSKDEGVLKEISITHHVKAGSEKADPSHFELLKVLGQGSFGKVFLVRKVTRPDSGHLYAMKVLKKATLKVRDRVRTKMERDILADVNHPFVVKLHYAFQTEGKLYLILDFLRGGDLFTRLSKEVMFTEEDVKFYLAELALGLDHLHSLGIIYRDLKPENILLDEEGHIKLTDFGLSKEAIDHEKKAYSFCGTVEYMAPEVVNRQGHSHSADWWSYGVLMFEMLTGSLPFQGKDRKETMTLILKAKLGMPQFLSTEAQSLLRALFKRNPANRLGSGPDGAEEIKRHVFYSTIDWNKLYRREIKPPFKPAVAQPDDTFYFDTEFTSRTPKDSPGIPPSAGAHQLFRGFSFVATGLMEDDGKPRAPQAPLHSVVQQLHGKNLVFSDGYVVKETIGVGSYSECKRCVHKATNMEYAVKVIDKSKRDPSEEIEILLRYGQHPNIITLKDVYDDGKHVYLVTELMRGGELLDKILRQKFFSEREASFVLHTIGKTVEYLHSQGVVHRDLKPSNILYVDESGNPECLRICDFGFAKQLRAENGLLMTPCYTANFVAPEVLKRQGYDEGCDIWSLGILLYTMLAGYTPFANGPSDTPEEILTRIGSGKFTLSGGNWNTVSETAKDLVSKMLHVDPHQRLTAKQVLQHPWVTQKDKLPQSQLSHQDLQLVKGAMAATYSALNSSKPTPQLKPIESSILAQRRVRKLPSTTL

[32] = molecular target: Mitogen-activated protein kinase 1 (Homo sapiens) (UniProt P28482); experiment: Inhibition of MAPK2/ERK2 at 10 uM; how it was run: as §4
[33] = molecular target: RAC-alpha serine/threonine-protein kinase (Homo sapiens) (UniProt P31749); experiment: Inhibition of PKBa at 10 uM; how it was run: as §4
RAC-alpha serine/threonine-protein kinase (Homo sapiens), sequence (P31749 whole entry): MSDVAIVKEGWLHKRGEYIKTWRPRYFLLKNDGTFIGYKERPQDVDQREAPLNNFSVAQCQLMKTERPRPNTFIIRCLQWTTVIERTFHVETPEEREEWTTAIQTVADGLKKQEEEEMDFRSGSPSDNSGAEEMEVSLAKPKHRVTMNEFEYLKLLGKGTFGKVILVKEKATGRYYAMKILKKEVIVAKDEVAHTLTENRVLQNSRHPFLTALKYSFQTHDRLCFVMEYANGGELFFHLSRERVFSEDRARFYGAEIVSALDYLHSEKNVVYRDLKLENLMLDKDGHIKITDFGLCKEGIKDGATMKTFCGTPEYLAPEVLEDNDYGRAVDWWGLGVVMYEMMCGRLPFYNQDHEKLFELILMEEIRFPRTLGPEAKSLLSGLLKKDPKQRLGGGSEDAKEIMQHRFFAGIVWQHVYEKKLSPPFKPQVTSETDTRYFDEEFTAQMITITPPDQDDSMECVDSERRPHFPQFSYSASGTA

[34] = molecular target: Mitogen-activated protein kinase 14 (Homo sapiens) (UniProt Q16539); experiment: Inhibition of SAPK2a/p38 at 10 uM; how it was run: as §4

Cn1cc(C(=O)NCC2CC2)c(Nc2ccc(Br)cc2F)c(F)c1=O
Activity (Malme-3M [1]): >5000 nM
Activity (Malme-3M [2]): 1206 nM

Cn1cc(C(=O)NOCCO)c(Nc2ccc(Br)cc2F)cc1=O
Activity (Malme-3M [1]): 460 nM
Activity (Malme-3M [2]): 73 nM

Cc1c(Nc2ccc(Br)cc2F)c(C(=O)NOCC2CC2)cn(C)c1=O
Activity (Malme-3M [1]): 46 nM
Activity (Malme-3M [2]): 7.5 nM

COc1ncc(C(=O)NOCCO)c(Nc2ccc(Br)cc2F)c1Cl
Activity (Malme-3M [1]): >5000 nM
Activity (Malme-3M [2]): >10000 nM

Cn1cc(C(=O)O)c(Nc2ccc(Br)cc2F)c(F)c1=O
Activity (Malme-3M [1]): >5000 nM
Activity (Malme-3M [2]): >10000 nM

CNC(=O)c1cn(C)c(=O)c(F)c1Nc1ccc(Br)cc1F
Activity (Malme-3M [1]): 405 nM
Activity (Malme-3M [2]): 68 nM

Cn1cc(C(N)=O)c(Nc2ccc(Br)cc2F)c(F)c1=O
inhibition in vivo at 10 mg/kg (HT-29 [3]): > 80%
solubility [4]: 26 µg/mL (≈ 72.6 µM)
inhibition in vivo at 10 mg/kg (HT-29 [5]): 50%
AUC (Rattus norvegicus [6]): 23000 ng·h/mL
AUC (Rattus norvegicus [7]): 2500 ng·h/mL
clearance [8]: 5.7 mL/min/kg
Activity (Malme-3M [1]): 48 nM
half-life [9]: 11 h
bioavailability [10]: 100%
CLhep predicted [11]: 9 mL/min/kg
Activity (Malme-3M [2]): 7.1 nM
Vd [12]: 0.8 L/kg
half-life [13]: 1.8 h

CCONC(=O)c1cn(C)c(=O)c(F)c1Nc1ccc(Br)cc1F
inhibition [14]: 13%
inhibition [15]: 4%
inhibition [16]: 19%
inhibition [17]: 14%
inhibition [18]: 9%
inhibition [19]: 18%
AUC (Rattus norvegicus [6]): 138000 ng·h/mL
AUC (Rattus norvegicus [7]): 24100 ng·h/mL
inhibition [20]: 4%
inhibition [21]: 13%
clearance [8]: 0.7 mL/min/kg
inhibition [22]: 21%
inhibition [23]: 15%
inhibition [24]: 8%
inhibition [25]: 6%
half-life [9]: 12 h
bioavailability [10]: 58%
inhibition [26]: 25%
inhibition [27]: 7%
inhibition [28]: 15%
inhibition [29]: -1%
inhibition [30]: 12%
CLhep predicted [11]: 2 mL/min/kg
inhibition [31]: 6%
inhibition [32]: 7%
Vd [12]: 0.4 L/kg
inhibition [33]: 6%
half-life [13]: 6 h
inhibition [34]: 10%
